According to ChEMBL document CHEMBL4020814, “Synthesis, Binding Mode, and Antihyperglycemic Activity of Potent and Selective (5-Imidazol-2-yl-4-phenylpyrimidin-2-yl)[2-(2-pyridylamino)ethyl]amine Inhibitors of Glycogen Synthase Kinase 3” (J Med Chem, 2017):
Blank lines part the entries; values can stand above or below the compound they belong to. Active and inactive are the calls of the source. No cut-off for these calls is given here.

What was measured:
[1] = Stability in dog liver microsomes assessed as half life; type: ADME, Canis lupus familiaris, microsome
[2] = molecular target: Insulin-like growth factor 1 receptor (Homo sapiens, UniProt P08069)
Chain of Insulin-like growth factor 1 receptor (P08069 31-736 limits assumed): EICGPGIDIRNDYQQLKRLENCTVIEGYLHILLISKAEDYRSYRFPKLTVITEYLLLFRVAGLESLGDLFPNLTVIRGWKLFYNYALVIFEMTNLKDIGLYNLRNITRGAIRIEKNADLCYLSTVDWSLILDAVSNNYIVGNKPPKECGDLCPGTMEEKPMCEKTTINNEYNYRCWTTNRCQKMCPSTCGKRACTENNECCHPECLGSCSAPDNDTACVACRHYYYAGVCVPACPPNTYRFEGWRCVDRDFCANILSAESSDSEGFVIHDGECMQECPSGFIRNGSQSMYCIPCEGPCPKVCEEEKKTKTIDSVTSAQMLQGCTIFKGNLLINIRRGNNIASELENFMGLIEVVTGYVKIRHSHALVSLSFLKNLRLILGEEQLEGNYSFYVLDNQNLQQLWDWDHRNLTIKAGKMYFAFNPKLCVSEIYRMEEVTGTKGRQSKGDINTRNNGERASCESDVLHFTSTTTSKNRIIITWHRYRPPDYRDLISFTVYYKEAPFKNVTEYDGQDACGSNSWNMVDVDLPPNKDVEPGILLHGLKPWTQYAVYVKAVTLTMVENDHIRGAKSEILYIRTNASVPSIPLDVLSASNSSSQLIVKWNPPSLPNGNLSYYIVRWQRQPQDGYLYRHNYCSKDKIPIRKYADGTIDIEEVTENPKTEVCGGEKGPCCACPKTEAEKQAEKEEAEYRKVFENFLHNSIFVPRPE
Chain of Insulin-like growth factor 1 receptor (P08069 741-1367 limits assumed): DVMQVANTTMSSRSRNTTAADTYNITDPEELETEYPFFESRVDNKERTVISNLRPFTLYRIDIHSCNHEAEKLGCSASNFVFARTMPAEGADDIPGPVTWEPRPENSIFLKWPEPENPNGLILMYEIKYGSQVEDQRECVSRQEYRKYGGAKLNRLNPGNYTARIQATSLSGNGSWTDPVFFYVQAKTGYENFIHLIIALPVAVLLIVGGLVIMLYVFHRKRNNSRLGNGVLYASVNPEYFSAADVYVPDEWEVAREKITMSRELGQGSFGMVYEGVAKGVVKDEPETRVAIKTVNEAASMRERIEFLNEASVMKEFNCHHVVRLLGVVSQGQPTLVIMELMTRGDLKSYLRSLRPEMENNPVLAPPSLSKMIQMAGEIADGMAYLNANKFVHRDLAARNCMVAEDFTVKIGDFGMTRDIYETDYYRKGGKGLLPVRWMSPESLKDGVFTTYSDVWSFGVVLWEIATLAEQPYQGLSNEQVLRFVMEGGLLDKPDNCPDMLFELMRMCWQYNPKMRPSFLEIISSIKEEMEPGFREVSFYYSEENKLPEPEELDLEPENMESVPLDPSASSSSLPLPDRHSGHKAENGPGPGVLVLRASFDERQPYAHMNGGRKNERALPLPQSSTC

[3] = molecular target: Cyclin-dependent kinase 1 (Homo sapiens, UniProt P06493); test: Inhibition of human CDC2 using biotin histone H1 peptide substrate after 1 hr by scintillation counting method
Chain of Cyclin-dependent kinase 1 (P06493 whole entry): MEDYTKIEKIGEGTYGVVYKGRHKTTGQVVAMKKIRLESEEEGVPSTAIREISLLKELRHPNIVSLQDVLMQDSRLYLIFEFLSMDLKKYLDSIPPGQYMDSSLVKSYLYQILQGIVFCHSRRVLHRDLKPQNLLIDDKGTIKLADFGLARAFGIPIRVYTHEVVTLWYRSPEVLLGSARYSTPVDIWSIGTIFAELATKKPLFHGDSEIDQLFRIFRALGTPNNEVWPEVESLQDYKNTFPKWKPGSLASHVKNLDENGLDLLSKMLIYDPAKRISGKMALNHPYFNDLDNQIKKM

[4] = Inhibition of rat AMP kinase using SAMS peptide substrate in the presence of AMP after 1 hr by scintillation counting method
Method in brief: (§1)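 Kinase buffer: 50 mmol/L Tris-HCl pH 7.5, 10 mmol/L MgCl2, 1 mmol/L EGTA, 1 mmol/L DTT, 25 mmol/L β-glycerophosphate, 1 mmol/L NaF, 0.01% BSA. It contained kinase, peptide substrate and activators. Compound was added in DMSO with 1 μmol/L final ATP. PKC-ζ, AMPK and pdk1 were commercial enzymes.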

[5] = molecular target: Glycogen synthase kinase-3 beta (Homo sapiens, UniProt P49841); test: Inhibition of human GSK3beta using biotin-CREB peptide substrate after 1 hr by scintillation counting method
Chain of Glycogen synthase kinase-3 beta (P49841 whole entry): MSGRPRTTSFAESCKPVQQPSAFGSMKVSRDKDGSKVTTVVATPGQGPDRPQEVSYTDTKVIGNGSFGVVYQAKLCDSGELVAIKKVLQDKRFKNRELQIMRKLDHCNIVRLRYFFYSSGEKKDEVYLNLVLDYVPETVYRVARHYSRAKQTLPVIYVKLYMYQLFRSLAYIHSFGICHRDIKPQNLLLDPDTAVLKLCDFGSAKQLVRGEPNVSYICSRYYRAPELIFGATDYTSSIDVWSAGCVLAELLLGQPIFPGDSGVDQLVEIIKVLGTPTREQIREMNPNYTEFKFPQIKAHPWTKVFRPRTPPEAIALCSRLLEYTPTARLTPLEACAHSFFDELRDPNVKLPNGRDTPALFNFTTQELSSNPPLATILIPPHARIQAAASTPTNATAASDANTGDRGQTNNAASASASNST

[6] = Inhibition of human GSK3 using biotin-CREB peptide substrate after 1 hr by scintillation counting method
[7] = molecular target: T1, 3-phosphoinositide-dependent protein kinase 1 (Homo sapiens, UniProt O15530); test: Inhibition of human PDK1 using unactivated AKT substrate in presence of COPC, DOPS and PIP3 activators after 1 hr by scintillation counting method; method in brief: as §1
T1 sequence (O15530 whole entry): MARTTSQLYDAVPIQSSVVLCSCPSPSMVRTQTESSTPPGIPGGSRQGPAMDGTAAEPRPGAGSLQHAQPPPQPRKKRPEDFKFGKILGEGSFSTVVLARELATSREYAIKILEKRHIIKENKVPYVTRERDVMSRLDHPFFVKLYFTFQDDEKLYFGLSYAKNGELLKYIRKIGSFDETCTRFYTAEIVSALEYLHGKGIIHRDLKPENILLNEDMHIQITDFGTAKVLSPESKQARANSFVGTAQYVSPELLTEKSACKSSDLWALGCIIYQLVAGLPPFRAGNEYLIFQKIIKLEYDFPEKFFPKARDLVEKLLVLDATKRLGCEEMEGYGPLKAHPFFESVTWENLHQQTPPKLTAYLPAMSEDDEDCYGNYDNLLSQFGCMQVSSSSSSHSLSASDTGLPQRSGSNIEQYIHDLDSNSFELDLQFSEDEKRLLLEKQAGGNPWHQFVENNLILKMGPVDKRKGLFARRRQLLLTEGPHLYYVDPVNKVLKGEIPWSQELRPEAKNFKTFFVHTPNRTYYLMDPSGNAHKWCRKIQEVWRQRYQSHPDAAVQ

Angiopoietin-1 receptor = Angiopoietin-1 receptor (Homo sapiens, UniProt Q02763)
Chain of Angiopoietin-1 receptor (Q02763 whole entry): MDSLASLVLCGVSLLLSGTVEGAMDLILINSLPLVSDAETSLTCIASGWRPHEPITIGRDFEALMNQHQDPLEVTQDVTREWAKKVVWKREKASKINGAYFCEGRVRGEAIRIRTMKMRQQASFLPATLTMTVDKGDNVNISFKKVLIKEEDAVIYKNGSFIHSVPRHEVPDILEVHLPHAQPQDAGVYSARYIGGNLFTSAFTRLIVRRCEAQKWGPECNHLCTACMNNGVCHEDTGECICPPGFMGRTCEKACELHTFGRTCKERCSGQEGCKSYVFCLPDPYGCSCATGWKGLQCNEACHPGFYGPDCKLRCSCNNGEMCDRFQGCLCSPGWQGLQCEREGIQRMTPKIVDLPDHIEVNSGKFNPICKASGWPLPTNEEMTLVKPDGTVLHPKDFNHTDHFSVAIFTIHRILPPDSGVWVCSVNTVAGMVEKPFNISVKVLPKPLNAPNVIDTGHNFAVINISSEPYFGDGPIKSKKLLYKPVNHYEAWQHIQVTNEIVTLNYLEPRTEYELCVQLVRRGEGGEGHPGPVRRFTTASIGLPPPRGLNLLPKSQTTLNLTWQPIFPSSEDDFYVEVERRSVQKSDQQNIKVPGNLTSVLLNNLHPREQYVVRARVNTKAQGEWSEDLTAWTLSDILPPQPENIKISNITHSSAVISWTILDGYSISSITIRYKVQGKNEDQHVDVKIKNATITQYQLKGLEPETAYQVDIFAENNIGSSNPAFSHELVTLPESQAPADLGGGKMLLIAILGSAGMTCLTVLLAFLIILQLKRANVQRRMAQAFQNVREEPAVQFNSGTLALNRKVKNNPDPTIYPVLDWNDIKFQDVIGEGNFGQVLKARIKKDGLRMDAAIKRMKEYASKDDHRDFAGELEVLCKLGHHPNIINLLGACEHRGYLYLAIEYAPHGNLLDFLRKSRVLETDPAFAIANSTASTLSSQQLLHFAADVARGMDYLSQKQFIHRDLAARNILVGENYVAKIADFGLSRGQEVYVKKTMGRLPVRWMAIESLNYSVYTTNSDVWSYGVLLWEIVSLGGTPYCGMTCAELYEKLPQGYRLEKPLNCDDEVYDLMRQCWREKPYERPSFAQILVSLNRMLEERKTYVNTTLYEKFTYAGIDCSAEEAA

[8] = Inhibition of human phosphatidylinositol (PI) 3-kinase using PI as substrate after 1 hr by scintillation counting method
[9] = molecular target: RAC-alpha serine/threonine-protein kinase (Homo sapiens, UniProt P31749); test: Inhibition of human AKT1/PKB using phospho-AKT peptide substrate after 1 hr by scintillation counting method
[10] = molecular target: Vascular endothelial growth factor receptor 1 (Homo sapiens, UniProt P17948)
Chain of Vascular endothelial growth factor receptor 1 (P17948 whole entry): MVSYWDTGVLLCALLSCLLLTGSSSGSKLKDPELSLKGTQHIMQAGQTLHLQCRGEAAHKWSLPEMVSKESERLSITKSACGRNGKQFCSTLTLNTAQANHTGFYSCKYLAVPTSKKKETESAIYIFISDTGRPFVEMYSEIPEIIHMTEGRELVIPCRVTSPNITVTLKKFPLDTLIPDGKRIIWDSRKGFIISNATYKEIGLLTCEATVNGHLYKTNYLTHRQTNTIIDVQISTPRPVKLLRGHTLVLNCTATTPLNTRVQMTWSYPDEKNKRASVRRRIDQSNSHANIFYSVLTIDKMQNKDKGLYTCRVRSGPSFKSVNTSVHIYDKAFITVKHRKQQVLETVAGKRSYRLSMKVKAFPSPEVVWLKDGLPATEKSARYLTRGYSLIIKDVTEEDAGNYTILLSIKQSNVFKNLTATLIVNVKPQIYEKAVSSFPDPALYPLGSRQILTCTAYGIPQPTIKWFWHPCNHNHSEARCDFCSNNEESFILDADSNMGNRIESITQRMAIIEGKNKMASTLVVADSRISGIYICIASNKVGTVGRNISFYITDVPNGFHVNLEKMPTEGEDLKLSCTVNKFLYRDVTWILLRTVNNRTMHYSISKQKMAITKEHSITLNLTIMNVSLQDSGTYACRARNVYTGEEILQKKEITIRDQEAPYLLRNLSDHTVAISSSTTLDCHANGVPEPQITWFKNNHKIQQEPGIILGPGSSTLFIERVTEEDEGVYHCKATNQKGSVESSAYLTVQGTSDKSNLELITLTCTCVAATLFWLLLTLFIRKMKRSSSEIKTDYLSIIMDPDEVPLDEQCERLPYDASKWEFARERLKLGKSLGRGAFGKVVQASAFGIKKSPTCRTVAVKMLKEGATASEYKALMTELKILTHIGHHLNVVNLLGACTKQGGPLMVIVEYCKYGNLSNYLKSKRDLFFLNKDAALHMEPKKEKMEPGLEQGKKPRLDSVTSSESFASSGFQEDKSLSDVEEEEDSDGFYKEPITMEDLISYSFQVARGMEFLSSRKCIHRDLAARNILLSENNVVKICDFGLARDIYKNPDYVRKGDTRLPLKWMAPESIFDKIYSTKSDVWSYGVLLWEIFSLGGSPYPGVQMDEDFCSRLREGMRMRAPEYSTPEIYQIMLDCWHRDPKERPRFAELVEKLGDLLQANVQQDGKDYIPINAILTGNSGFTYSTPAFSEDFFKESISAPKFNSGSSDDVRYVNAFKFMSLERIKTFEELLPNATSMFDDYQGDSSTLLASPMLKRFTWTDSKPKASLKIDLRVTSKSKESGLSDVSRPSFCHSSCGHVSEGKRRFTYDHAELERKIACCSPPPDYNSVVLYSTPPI

[11] = molecular target: Mitogen-activated protein kinase 1 (Homo sapiens, UniProt P28482); test: Inhibition of human ERK2 using myelin basic protein substrate after 1 hr by scintillation counting method
[12] = molecular target: Glycogen synthase kinase-3 alpha (Homo sapiens, UniProt P49840); test: Inhibition of human GSK3alpha using biotin-CREB peptide substrate after 1 hr by scintillation counting method
Chain of Glycogen synthase kinase-3 alpha (P49840 whole entry): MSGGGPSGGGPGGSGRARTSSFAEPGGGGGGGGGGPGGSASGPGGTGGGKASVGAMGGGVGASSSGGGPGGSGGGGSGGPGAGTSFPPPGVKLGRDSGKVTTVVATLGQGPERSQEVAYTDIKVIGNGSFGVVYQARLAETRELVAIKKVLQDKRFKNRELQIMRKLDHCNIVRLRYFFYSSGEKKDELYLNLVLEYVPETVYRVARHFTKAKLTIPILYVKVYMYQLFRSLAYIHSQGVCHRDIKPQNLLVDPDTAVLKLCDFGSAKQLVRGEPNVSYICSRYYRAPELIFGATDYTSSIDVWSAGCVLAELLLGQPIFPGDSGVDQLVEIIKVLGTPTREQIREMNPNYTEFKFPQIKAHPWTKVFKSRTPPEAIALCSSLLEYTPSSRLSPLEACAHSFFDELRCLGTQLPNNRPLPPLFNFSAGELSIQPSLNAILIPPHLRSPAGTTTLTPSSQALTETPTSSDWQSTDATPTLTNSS

[13] = Inhibition of GSK3 expressed in CHO-IR cells expressing human insulin receptor assessed as glycogen synthase activation after 30 mins by filter paper assay; type: cell-based, Cavia porcellus
Rattus norvegicus [14] = test: Antidiabetic activity in diabetic ZDF fa/fa rat assessed as reduction in plasma glucose AUC at 8 mg/kg administered 4.5 and 0.5 hrs prior to oral glucose challenge by oral glucose tolerance test; type: functional; set-up: scale not given: the % may be the effect or the level left
Method in brief: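 Obese 10-week-old ZDF (fa/fa) rats, n = 8/group, fasted overnight, given 8 mg/kg orally at 4.5 and 0.5 h before oral glucose challenge. Efficacy is the percent reduction in plasma glucose AUC versus untreated animals. Formulations were 15% captisol, 1% CMC or water with pH adjusted.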

[15] = molecular target: Casein kinase I isoform epsilon (Homo sapiens, UniProt P49674); test: Inhibition of human CK1epsilon using biotin peptide substrate after 1 hr by scintillation counting method
[16] = Plasma concentration in diabetic db/db mouse at 30 mg/kg administered at 4.5 and 0.5 hrs prior to oral glucose challenge measured 20 mins post second dose; details: plasma
[17] = Inhibition of human DNA-dependent protein kinase using PI as substrate after 1 hr by scintillation counting method
[18] = Stability in rat liver microsomes assessed as half life; type: ADME, microsome
[19] = molecular target: Fibroblast growth factor receptor 1 (Homo sapiens, UniProt P11362)
[20] = Oral bioavailability in diabetic ZDF fa/fa rat at 8 mg/kg administered 4.5 and 0.5 hrs prior to oral glucose challenge; type: ADME, organism-based; details: in vivo
[21] = molecular target: Vascular endothelial growth factor receptor 2 (Homo sapiens, UniProt P35968)
[22] = molecular target: T2, Serine/threonine-protein kinase Chk1 (Homo sapiens, UniProt O14757); test: Inhibition of human CHK1 using biotin-CDC25 peptide substrate after 1 hr by scintillation counting method
T2 sequence (O14757 whole entry): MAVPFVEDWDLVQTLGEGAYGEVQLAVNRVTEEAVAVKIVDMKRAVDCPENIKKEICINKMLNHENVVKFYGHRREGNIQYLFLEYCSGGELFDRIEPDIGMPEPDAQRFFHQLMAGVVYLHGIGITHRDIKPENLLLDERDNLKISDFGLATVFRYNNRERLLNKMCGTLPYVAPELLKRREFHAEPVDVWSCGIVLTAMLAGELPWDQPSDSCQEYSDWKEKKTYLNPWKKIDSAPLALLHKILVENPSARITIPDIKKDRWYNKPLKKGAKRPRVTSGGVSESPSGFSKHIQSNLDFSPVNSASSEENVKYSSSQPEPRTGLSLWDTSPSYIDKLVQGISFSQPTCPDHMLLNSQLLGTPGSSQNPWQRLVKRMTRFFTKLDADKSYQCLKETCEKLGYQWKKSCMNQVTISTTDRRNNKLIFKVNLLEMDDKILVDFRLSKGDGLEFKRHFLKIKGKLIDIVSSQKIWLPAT

[23] = molecular target: T3, Protein kinase C zeta type (Homo sapiens, UniProt Q05513); test: Inhibition of human PKCzeta using biotin-PKC-86 peptide substrate after 30 mins in the presence of phosphatidylserine and diacylglycerol activators by scintillation counting; method in brief: as §1
T3 sequence (Q05513 whole entry): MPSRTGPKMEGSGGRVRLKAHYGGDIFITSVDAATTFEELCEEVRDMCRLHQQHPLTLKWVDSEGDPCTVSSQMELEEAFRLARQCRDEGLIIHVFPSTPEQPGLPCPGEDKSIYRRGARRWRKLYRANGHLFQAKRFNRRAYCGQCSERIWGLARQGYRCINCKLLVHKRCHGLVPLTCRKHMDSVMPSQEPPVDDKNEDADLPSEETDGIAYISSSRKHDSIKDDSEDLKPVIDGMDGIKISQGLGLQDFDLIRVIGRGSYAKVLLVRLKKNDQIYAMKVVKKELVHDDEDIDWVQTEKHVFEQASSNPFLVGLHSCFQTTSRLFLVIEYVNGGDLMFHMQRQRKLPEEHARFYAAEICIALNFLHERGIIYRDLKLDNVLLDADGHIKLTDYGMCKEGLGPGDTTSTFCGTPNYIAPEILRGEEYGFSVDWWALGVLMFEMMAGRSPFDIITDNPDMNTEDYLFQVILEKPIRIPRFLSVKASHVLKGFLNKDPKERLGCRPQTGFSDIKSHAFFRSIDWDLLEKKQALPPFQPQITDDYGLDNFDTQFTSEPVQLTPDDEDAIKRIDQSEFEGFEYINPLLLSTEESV

[24] = Half life in diabetic ZDF fa/fa rat at 8 mg/kg administered 4.5 and 0.5 hrs prior to oral glucose challenge; type: ADME, organism-based; details: in vivo
Rattus norvegicus [25] = test: Antihyperglycemic activity in diabetic ZDF fa/fa rat assessed as plasma glucose levels at 30 mg/kg, po administered as single dose measured after 60 mins (reference value: 500 to 550 mg/dl); type: functional
Method in brief: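 Twelve-week-old male ZDF (fa/fa) rats with fasted basal glucose of 500–550 mg/dL, food removed 3–4 h before dosing. A single oral dose was given with vehicle 15% captisol. Plasma glucose and insulin were measured from serial tail-snip bleeds, n = 8/group, mean ± SEM.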

Mus musculus [26] = test: Antiobesity activity in diabetic […] mouse assessed as improvement in glucose tolerance administered at 30 mg/kg, po measured post glucose challenge and measured after 20 hrs post compound dose by oral glucose tolerance test relative to control; type: functional, organism-based
Rattus norvegicus [27] = test: Antidiabetic activity in 12 weeks old obese ZDF fa/fa rat assessed as increase in plasma glucose disposal at 30 mg/kg dosed at 4.5 and 0.5 hrs prior to oral glucose challenge by oral glucose tolerance test; type: functional, organism-based
[28] = Inhibition of human phosphodiesterase 3 using cAMP substrate after 20 mins by scintillation counting
Mus musculus [29] = test: Antiobesity activity in diabetic […] mouse assessed as improvement in glucose tolerance administered at 30 mg/kg, po measured post glucose challenge by oral glucose tolerance test relative to control; type: functional, organism-based
Method in brief: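 ob/ob mice aged 9–10 weeks, 6–8 per group, given an oral glucose tolerance test with oral dosing at −4.5 and −0.5 h (vehicle captisol). Plasma glucose and insulin were measured after the glucose challenge. Values are mean ± SEM.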

Mus musculus [30] = species on record: Mus musculus; test: Antidiabetic activity in streptozotocin-treated mouse fed with high fat diet assessed as reduction in post-challenge glucose AUC; type: functional; set-up: scale not given: the % may be the effect or the level left
Method in brief: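 Mice on a high-fat diet with intermittent streptozotocin were dosed orally at −4.5 and −0.5 h before oral glucose challenge. Post-challenge glucose AUC and insulin were measured.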

Rattus norvegicus [31] = test: Antihyperglycemic activity in diabetic ZDF fa/fa rat assessed as plasma glucose levels at 5 mg/kg, iv prime dose with continuous infusion at 64 ug/kg/min for 4 days (reference value: 223 +/- 18 mg/dL); type: functional
Mus musculus [32] = test: Antidiabetic activity in diabetic db/db mouse assessed as reduction in plasma glucose AUC administered orally at 4.5 and 0.5 hrs prior to oral glucose challenge by oral glucose tolerance test; type: functional
Method in brief: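 db/db mice, 6–8 per group, fasted ~6 h, dosed orally at 30 mg/kg at −4.5 and −0.5 h before oral glucose challenge. Efficacy is the percent reduction in plasma glucose AUC versus untreated animals. Vehicle was 15% captisol, 1% CMC or pH-adjusted water.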

half-life [1]: > 30 min | IC50 [2]: > 10 µM | IC50 [3]: > 10 µM | IC50 [4]: > 10 µM | IC50 [5]: 0.0006 µM | IC50 [6]: 0.001 µM | IC50 [7]: > 10 µM | IC50 (Angiopoietin-1 receptor): > 25 µM | IC50 [8]: > 5 µM | IC50 [9]: > 10 µM | IC50 [10]: > 5 µM | IC50 [11]: > 10 µM | IC50 [12]: 0.0271 µM | EC50 [13]: 0.26 µM | IC50 [15]: > 10 µM | concentration at 20 min [16]: 19000 ng/mL | IC50 [17]: > 10 µM | half-life [18]: > 30 min | IC50 [19]: > 5 µM | bioavailability [20]: 6% | IC50 [21]: > 5 µM | IC50 [22]: > 10 µM | IC50 [23]: > 10 µM | half-life [24]: 46 min
Structure (SMILES): Nc1nc(NCCNc2ncc(-c3ncc[nH]3)c(-c3ccc(Cl)cc3Cl)n2)ccc1[N+](=O)[O-]
Activity (Rattus norvegicus [14]): 29%

IC50 [4]: > 10 µM | IC50 [6]: 0.005 µM | IC50 [8]: > 10 µM | EC50 [13]: 0.77 µM | Ki [28]: 8.3 µM | IC50 [17]: > 10 µM
Structure (SMILES): Cc1cnc(-c2cnc(NCCNc3ccc(C#N)cn3)nc2-c2ccc(Cl)cc2Cl)[nH]1 [LADUVIGLUSIB]
Activity (Rattus norvegicus [25]): >=150 mg/dl | Activity (Mus musculus [26]): Active | Activity (Rattus norvegicus [27]): Active | Activity (Rattus norvegicus [14]): 38% | Activity (Mus musculus [29]): Active | Activity (Mus musculus [30]): 53% | Activity (Rattus norvegicus [31]): 116 mg/dL | Activity (Mus musculus [32]): Dose-dependent effect
